Results as given in ChEMBL document CHEMBL1136765, “1,3-dioxolane-based ligands as a novel class of alpha1-adrenoceptor antagonists” (J Med Chem, 2003).

Experiments:
Type in all cases: functional, tissue-based
[1] = molecular target: T1, Alpha-1D adrenergic receptor (Rattus norvegicus, UniProt P23944); assay: Antagonistic activity against (-)-noradrenaline-induced contraction of rat thoracic aorta (Alpha-1D adrenergic receptor); settings: read-out: pA2 (converted)
T1 sequence (P23944 whole entry): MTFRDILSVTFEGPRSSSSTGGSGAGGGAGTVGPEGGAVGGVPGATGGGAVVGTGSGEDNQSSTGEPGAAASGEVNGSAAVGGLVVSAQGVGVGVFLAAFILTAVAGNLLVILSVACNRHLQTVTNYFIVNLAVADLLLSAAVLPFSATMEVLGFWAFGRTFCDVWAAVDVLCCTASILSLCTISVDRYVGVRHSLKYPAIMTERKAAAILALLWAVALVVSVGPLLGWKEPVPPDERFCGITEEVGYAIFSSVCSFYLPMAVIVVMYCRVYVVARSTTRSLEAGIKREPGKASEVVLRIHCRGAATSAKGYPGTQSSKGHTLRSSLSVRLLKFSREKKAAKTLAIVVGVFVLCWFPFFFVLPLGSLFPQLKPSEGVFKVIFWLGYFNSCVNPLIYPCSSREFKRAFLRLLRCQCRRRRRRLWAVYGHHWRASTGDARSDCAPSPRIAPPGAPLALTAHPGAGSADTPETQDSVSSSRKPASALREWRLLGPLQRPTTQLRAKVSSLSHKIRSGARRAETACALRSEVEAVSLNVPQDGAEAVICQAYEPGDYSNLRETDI
Method in brief: (§1)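 Endothelium-denuded rat thoracic aorta strips (denudation confirmed by no 100 µM acetylcholine relaxation after 1 µM noradrenaline) in Tyrode, 1 g tension, ≥2 h equilibration. Cumulative (-)-noradrenaline curves at 1 h intervals; third as control, antagonist 30 min before fourth.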

[2] = molecular target: T2, Alpha-1B adrenergic receptor (Rattus norvegicus) (UniProt P15823); assay: Inhibition of (-)-phenylephrine-induced contraction of rat spleen (Alpha-1B adrenergic receptor )
T2 sequence (whole entry): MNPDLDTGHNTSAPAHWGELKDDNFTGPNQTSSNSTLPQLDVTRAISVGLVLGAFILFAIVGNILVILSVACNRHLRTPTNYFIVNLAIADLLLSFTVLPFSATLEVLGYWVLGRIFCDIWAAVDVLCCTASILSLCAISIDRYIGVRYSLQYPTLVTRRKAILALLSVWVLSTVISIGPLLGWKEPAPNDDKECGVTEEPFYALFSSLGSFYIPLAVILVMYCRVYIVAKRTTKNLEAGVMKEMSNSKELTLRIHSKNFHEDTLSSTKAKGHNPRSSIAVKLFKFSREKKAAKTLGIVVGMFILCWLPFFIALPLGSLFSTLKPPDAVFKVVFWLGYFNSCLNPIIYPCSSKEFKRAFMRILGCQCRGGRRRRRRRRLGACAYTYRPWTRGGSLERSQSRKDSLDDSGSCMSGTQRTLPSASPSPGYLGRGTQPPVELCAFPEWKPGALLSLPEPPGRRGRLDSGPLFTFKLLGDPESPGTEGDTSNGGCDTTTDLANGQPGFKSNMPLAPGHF
Method in brief: (§2)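 Rat spleen strips in buffer containing 4 µM propranolol to block β-adrenoceptors, 1 g resting tension, 2 h equilibration. Isometric cumulative phenylephrine curves at 30 min intervals; first discarded, second control.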

[3] = molecular target: T3, Alpha-1D adrenergic receptor (Rattus norvegicus) (UniProt P23944); assay: Inhibition of (-)-noradrenaline-induced contraction of rat thoracic aorta (Alpha-1D adrenergic receptor); method in brief: as §1
T3 sequence (whole entry): T1 sequence (P23944 whole entry)

[4] = molecular target: T4, Alpha-1A adrenergic receptor (Rattus norvegicus, UniProt P43140); assay: Antagonistic activity against (-)-noradrenaline-induced contraction of rat prostatic vas deferens (alpha1A receptor); settings: read-out: pA2 (converted)
T4 sequence (P43140 whole entry): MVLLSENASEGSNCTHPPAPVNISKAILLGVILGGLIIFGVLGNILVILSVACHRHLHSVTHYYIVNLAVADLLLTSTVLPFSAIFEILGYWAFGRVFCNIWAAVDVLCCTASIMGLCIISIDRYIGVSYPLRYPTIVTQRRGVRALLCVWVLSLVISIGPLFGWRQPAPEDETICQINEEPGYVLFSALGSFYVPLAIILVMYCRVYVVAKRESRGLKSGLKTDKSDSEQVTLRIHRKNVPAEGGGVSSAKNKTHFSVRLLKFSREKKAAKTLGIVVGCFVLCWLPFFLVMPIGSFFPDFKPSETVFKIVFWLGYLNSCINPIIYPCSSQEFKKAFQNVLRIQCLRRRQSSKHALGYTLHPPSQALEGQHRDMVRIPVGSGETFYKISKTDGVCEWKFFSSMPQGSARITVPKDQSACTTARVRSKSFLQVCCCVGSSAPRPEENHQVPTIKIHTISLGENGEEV
Method in brief: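 Rat prostatic vas deferens portion equilibrated 60 min, washed every 15 min, primed twice with 10 µM noradrenaline, re-equilibrated 60 min; control noradrenaline concentration-response curve, then antagonist 30 min before repeat curve.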

[5] = molecular target: T5, Alpha-1B adrenergic receptor (Rattus norvegicus, UniProt P15823); assay: Antagonistic activity against (-)-phenylephrine-induced contraction of rat spleen (Alpha-1B adrenergic receptor ); settings: read-out: pA2 (converted); method in brief: as §2
T5 sequence (P15823 whole entry): T2 sequence (whole entry)

| Compound | Kb [1] [nM] | pKb [2] | pKb [3] | Kb [4] [nM] | Kb [5] [nM] |
| --- | --- | --- | --- | --- | --- |
| O=C(O)C(=O)O.c1ccc(OCCNCC2COC(c3ccccc3)(c3ccccc3)O2)cc1 (centres undefined) | 4.27 | 5.86 |  |  |  |
| C[N+](C)(CCOc1ccccc1)CC1COC(c2ccccc2)(c2ccccc2)O1.O=C([O-])C(=O)O (centres undefined) |  | 5.6 | 6.19 |  |  |
| COc1ccccc1OCCNCC1COC(c2ccccc2)(c2ccccc2)O1.O=C(O)C(=O)O (centres undefined) | 2.24 |  |  | 29.5 | 43.7 |
| CN(CCOc1ccccc1)CC1COC(c2ccccc2)(c2ccccc2)O1.O=C(O)C(=O)O (centres undefined) |  | 5.31 | 6.06 |  |  |
